What all share (format): functional
One assay relates to Vero. Nature of the assay: Antiviral activity was determined in plaque reduction assay in vero cells against HSV-1 F strain. Conditions: Chlorocebus sabaeus, read-out: ID50 (the source's name). Put shortly:
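Vero cells were infected with HSV-1 (F strain) and then treated with the nucleoside analogue. ID50 is the dose giving a 50% reduction in plaque number relative to untreated controls.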
(In a plaque reduction assay, fewer plaques than in the control indicate reduced infectivity or spread.)

Assay [1] has as its system Mus musculus. Nature of the assay: Effect of oral treatment on HSV-2 encephalitis infection in mice and mean survival time was reported at a dose 20 mg/kg. The method, boiled down: (§1)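 Female Swiss-Webster mice, about 20 g, were infected intraperitoneally with 5 × 10⁴ PFU HSV-2 (strain G), roughly ten LD50. Drug was given orally once daily for 4 days, beginning 24 h after infection, with a placebo group included. Read-outs were survivors/total and mean survival time in days.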

Assay [2] deals with Mus musculus. As to the kind of experiment: Effect of oral treatment on HSV-2 encephalitis infection in mice and mean survival time was reported at a dose 10 mg/kg. The method, boiled down: as §1
The subject of assay [3] is Mus musculus. As to the kind of experiment: Effect of oral treatment on HSV-2 encephalitis infection in mice and survivors/total was reported at a dose 20 mg/kg; 5/20. Put shortly:
as §1

Assay [4] deals with Mus musculus. As to the kind of experiment: Effect of oral treatment on HSV-2 encephalitis infection in mice and survivors/total was reported at a dose 10 mg/kg; 4/20. The method, boiled down:
as §1

Assay [5] concerns Mus musculus. Nature of the assay: Effect of oral treatment on HSV-2 encephalitis infection in mice and survivors/total was reported at a dose 40 mg/kg; 7/20. Put shortly:
as §1

Assay [6] concerns Mus musculus. Nature of the assay: Effect of oral treatment on HSV-2 encephalitis infection in mice and mean survival time was reported at a dose 40 mg/kg. Put shortly:
as §1

In assay [7] the test system is Mus musculus. Nature of the assay: Effect of oral treatment on HSV-2 encephalitis infection in mice and survivors/total was reported at a dose 5 mg/kg; 8/20. The method, boiled down: as §1
The subject of assay [8] is Mus musculus. Nature of the assay: Effect of oral treatment on HSV-2 encephalitis infection in mice and mean survival time was reported at a dose 5 mg/kg. The method, boiled down:
as §1

Assay [9] relates to Mus musculus. As to the kind of experiment: Effect of oral treatment on HSV-2 encephalitis infection in mice and survivors/total was reported at a dose 10 mg/kg; 5/20. The method, boiled down: as §1
The test system of assay [10] is Mus musculus. Nature of the assay: Effect of oral treatment on HSV-2 encephalitis infection in mice and survivors/total was reported at a dose 20 mg/kg; 8/20. The method, boiled down:
as §1

Regarding `Nc1ncnc2c1ncn2COC(CO)CO`, the IC50 with Vero is above 100 µM.
`Nc1nc(S)c2ncn(COC(CO)CO)c2n1`: the IC50 in the assay with Vero was 9 µM.
On to `Nc1nc(N)c2ncn(COC(CO)CO)c2n1`, for which the Survival time worked out at 10.9 days in the assay on Mus musculus [1], 10.8 days with Mus musculus [2] and 11.5 days with Mus musculus [6]. In addition, the Survival is 5 in the assay on Mus musculus [3], 4 in the assay with Mus musculus [4] and 7 with Mus musculus [5]. Moreover, the IC50 in the assay on Vero turned out to be 3.3 µM.
`Nc1nc(=O)n(COC(CO)CO)cc1F`: the IC50 in the assay with Vero is above 100 µM.
Take `Nc1ncc2ncn(COC(CO)CO)c2n1`: the IC50 in the assay on Vero turned out to be 16 µM.
As to `O=c1[nH]c(=O)n(COC(CO)CO)cc1F`, in the assay with Vero, the IC50 was above 100 µM.
On to `Cc1cn(COC(CO)CO)c(=O)[nH]c1=O`, for which, in the assay with Vero, the IC50 is above 100 µM.
Same read-out and setting: as for `Nc1ccn(COC(CO)CO)c(=O)n1`, the figure is above 100 µM; as for `O=c1[nH]c(=O)n(COC(CO)CO)cc1Br`, above 100 µM; as for `O=c1ccn(COC(CO)CO)c(=O)[nH]1`, above 100 µM.
Take `Nc1nc(=O)ccn1COC(CO)CO`: in the assay with Vero, the IC50 is above 100 µM.
As to `Nc1nc2c(ncn2COCCO)c(=O)[nH]1` [ACYCLOVIR], in the assay with Vero, the IC50 is 0.5 µM.
With `Nc1nc2c(ncn2COC(CO)CO)c(=O)[nH]1` [GANCICLOVIR], the Survival in the assay with Mus musculus [7] worked out at 8; in the assay with Mus musculus [9], 5; with Mus musculus [10], 8. In addition, the Survival time was 13.8 days in the assay with Mus musculus [1], 10.9 days in the assay on Mus musculus [2] and 9.9 days in the assay with Mus musculus [8]. In addition, the IC50 with Vero turned out to be 0.2 µM.

For the origin of these results see ChEMBL document CHEMBL1122960, “Acyclic analogues of 2'-deoxynucleosides related to 9-[(1,3-dihydroxy-2-propoxy)methyl]guanine as potential antiviral agents” (1985).
